# Source: ChEMBL document CHEMBL1138290 (J Med Chem, 2007)
# Columns and labels:
# RKO [1] = test: Cytotoxicity against human RKO cells with ectopic-inducible expression of p27kip1 after 48 hrs by XTT assay; assay type: functional, cell-based
# In short: (§1)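 XTT proliferation assay with 48 h incubation with test compound. Each experiment run at least in duplicate (n = 2). IC50 calculated by nonlinear regression of dose-response curves.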
# [2] = Cell cycle arrest in KB/HeLa cells assessed as accumulation at G1 phase at 316 nM after 24 hrs by flow cytometric analysis; assay type: functional, cell-based; settings: Homo sapiens
# In short: (§2)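 Subconfluent KB/HeLa cells exposed to a range of compound concentrations for 24 h. Cell cycle phase distribution determined by flow cytometry. Experiments run at least in duplicate (n = 2).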
# [3] = Cytotoxicity against human KB/HeLa cells after 48 hrs by XTT assay; assay type: functional, cell-based; in short: as §1
# P388 [4] = test: Antiproliferative activity against mouse P388 cells after 48 hrs by XTT assay; assay type: functional, cell-based; settings: P388, 48 h; in short: as §1
# [5] = Antiproliferative activity against rat multidrug-resistant L12 cells after 48 hrs by XTT assay; assay type: functional, cell-based; settings: L1.2, 48 h; in short: as §1
# [6] = Cell cycle arrest in KB/HeLa cells assessed as accumulation at G2M phase at 0.3 nM after 24 hrs by flow cytometric analysis; assay type: functional, cell-based; settings: Homo sapiens; in short: as §2
# [7] = Cell cycle arrest in KB/HeLa cells assessed as accumulation at G1 phase at 10 nM after 24 hrs by flow cytometric analysis; assay type: functional, cell-based; settings: Homo sapiens; in short: as §2
# [8] = Cell cycle arrest in KB/HeLa cells assessed as accumulation at G1 phase at 0.1 nM after 24 hrs by flow cytometric analysis; assay type: functional, cell-based; settings: Homo sapiens; in short: as §2
# [9] = Cell cycle arrest in KB/HeLa cells assessed as accumulation at G2M phase at 31.6 nM after 24 hrs by flow cytometric analysis; assay type: functional, cell-based; settings: Homo sapiens; in short: as §2
# [10] = Cell cycle arrest in KB/HeLa cells assessed as accumulation at S phase at 3.16 nM after 24 hrs by flow cytometric analysis; assay type: functional, cell-based; settings: Homo sapiens; in short: as §2
# [11] = Cell cycle arrest in KB/HeLa cells assessed as accumulation at G2M phase at 10 nM after 24 hrs by flow cytometric analysis; assay type: functional, cell-based; settings: Homo sapiens; in short: as §2
# Tubulin [12] = test: Displacement of [3H]colchicine from biotinylated tubulin by scintillation proximity assay; assay type: protein-complex assay, Homo sapiens
# [13] = Cell cycle arrest in KB/HeLa cells assessed as accumulation at G2M phase at 0.1 nM after 24 hrs by flow cytometric analysis; assay type: functional, cell-based; settings: Homo sapiens; in short: as §2
# P388 [14] = test: Antiproliferative activity against mouse adriamycin-resistant P388 cells after 48 hrs by XTT assay; assay type: functional, cell-based; settings: P388, 48 h; in short: as §1
# RKO [15] = test: Cytotoxicity against human RKO cells after 48 hrs by XTT assay; assay type: functional, cell-based; in short: as §1
# [16] = Cell cycle arrest in KB/HeLa cells assessed as accumulation at G1 phase at 0.3 nM after 24 hrs by flow cytometric analysis; assay type: functional, cell-based; settings: Homo sapiens; in short: as §2
# NCI-H460 = test: Cytotoxicity against human NCI-H460 cells after 48 hrs by XTT assay; assay type: functional, cell-based; settings: NCI-H460, 48 h; in short: as §1
# [17] = Cell cycle arrest in KB/HeLa cells assessed as accumulation at S phase at 100 nM after 24 hrs by flow cytometric analysis; assay type: functional, cell-based; settings: Homo sapiens; in short: as §2
# [18] = Cell cycle arrest in KB/HeLa cells assessed as accumulation at G1 phase at 3.16 nM after 24 hrs by flow cytometric analysis; assay type: functional, cell-based; settings: Homo sapiens; in short: as §2
# SK-OV-3 = test: Cytotoxicity against human SKOV3 cells after 48 hrs by XTT assay; assay type: functional, cell-based; settings: SK-OV-3, 48 h; in short: as §1
# [19] = Cell cycle arrest in KB/HeLa cells assessed as accumulation at S phase at 1000 nM after 24 hrs by flow cytometric analysis; assay type: functional, cell-based; settings: Homo sapiens; in short: as §2
# Tubulin [20] = molecular target: Tubulin (Sus scrofa, UniProt P02554+P02550); test: Inhibition of porcine brain tubulin polymerization
# [21] = Antiproliferative activity against rat L12 cells after 48 hrs by XTT assay; assay type: functional, cell-based
# [22] = Cell cycle arrest in KB/HeLa cells assessed as accumulation at S phase at 0.1 nM after 24 hrs by flow cytometric analysis; assay type: functional, cell-based; settings: Homo sapiens; in short: as §2
# [23] = Cell cycle arrest in KB/HeLa cells assessed as accumulation at G2M phase at 316 nM after 24 hrs by flow cytometric analysis; assay type: functional, cell-based; settings: Homo sapiens; in short: as §2
# [24] = Cell cycle arrest in KB/HeLa cells assessed as accumulation at G1 phase at 1 nM after 24 hrs by flow cytometric analysis; assay type: functional, cell-based; settings: Homo sapiens; in short: as §2
# [25] = Cell cycle arrest in KB/HeLa cells assessed as accumulation at G2M phase at 100 nM after 24 hrs by flow cytometric analysis; assay type: functional, cell-based; settings: Homo sapiens; in short: as §2
# [26] = Cell cycle arrest in KB/HeLa cells assessed as accumulation at G2M phase at 3.16 nM after 24 hrs by flow cytometric analysis; assay type: functional, cell-based; settings: Homo sapiens
# [27] = Cell cycle arrest in KB/HeLa cells assessed as accumulation at G2M phase at 1000 nM after 24 hrs by flow cytometric analysis; assay type: functional, cell-based; settings: Homo sapiens; in short: as §2
# [28] = Cell cycle arrest in KB/HeLa cells assessed as accumulation at G1 phase at 1000 nM after 24 hrs by flow cytometric analysis; assay type: functional, cell-based; settings: Homo sapiens; in short: as §2
# L1210 [29] = test: Antiproliferative activity against mouse vincristine-resistant L1210 cells after 48 hrs by XTT assay; assay type: functional, cell-based; settings: L1210, 48 h; in short: as §1
# [30] = Cell cycle arrest in KB/HeLa cells assessed as accumulation at G2M phase at 1 nM after 24 hrs by flow cytometric analysis; assay type: functional, cell-based; settings: Homo sapiens; in short: as §2
# [31] = Cell cycle arrest in KB/HeLa cells assessed as accumulation at S phase at 31.6 nM after 24 hrs by flow cytometric analysis; assay type: functional, cell-based; settings: Homo sapiens; in short: as §2
# [32] = Cell cycle arrest in KB/HeLa cells assessed as accumulation at S phase at 0.3 nM after 24 hrs by flow cytometric analysis; assay type: functional, cell-based; settings: Homo sapiens; in short: as §2
# [33] = Cell cycle arrest in KB/HeLa cells assessed as accumulation at S phase at 10 nM after 24 hrs by flow cytometric analysis; assay type: functional, cell-based; settings: Homo sapiens; in short: as §2
# K562 = test: Antiproliferative activity against human K562 cells after 48 hrs; assay type: functional, cell-based; settings: K562, 48 h
# In short: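 Growth of K562 cells measured by counting cells with a hemocytometer after 48 h (2 days) of drug treatment. IC50 is the mean of at least three independent determinations.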
# [34] = Cell cycle arrest in KB/HeLa cells assessed as accumulation at G1 phase at 100 nM after 24 hrs by flow cytometric analysis; assay type: functional, cell-based; settings: Homo sapiens; in short: as §2
# SF-268 = test: Cytotoxicity against human SF268 cells after 48 hrs by XTT assay; assay type: functional, cell-based; settings: SF-268, 48 h; in short: as §1
# [35] = Cell cycle arrest in KB/HeLa cells assessed as accumulation at G2/M phase after 24 hrs by flow cytometric analysis; assay type: functional, cell-based; settings: Homo sapiens; in short: as §2
# [36] = Cell cycle arrest in KB/HeLa cells assessed as accumulation at G1 phase at 31.6 nM after 24 hrs by flow cytometric analysis; assay type: functional, cell-based; settings: Homo sapiens; in short: as §2
# L1210 [37] = test: Antiproliferative activity against mouse L1210 cells after 48 hrs by XTT assay; assay type: functional, cell-based; settings: L1210, 48 h; in short: as §1
# [38] = Cell cycle arrest in KB/HeLa cells assessed as accumulation at S phase at 316 nM after 24 hrs by flow cytometric analysis; assay type: functional, cell-based; settings: Homo sapiens; in short: as §2
# [39] = Cell cycle arrest in KB/HeLa cells assessed as accumulation at S phase at 1 nM after 24 hrs by flow cytometric analysis; assay type: functional, cell-based; settings: Homo sapiens; in short: as §2
compound,measurement,setting,value
COc1ccc(S(=O)(=O)Oc2c3ccccc3cc3sccc23)cc1,IC50,RKO [1],> 9000 nM
same,Activity,[2],0.9%
same,IC50,[3],180 nM
same,IC50,P388 [4],180 nM
same,IC50,[5],190 nM
same,Activity,[6],12%
same,Activity,[7],60.7%
same,Activity,[8],60.6%
same,Activity,[9],11.7%
same,Activity,[10],26.5%
same,Activity,[11],11.9%
same,IC50,Tubulin [12],510 nM
same,Activity,[13],12.3%
same,IC50,P388 [14],180 nM
same,IC50,RKO [15],180 nM
same,Activity,[16],61.4%
same,IC50,NCI-H460,210 nM
same,Activity,[17],32.1%
same,Activity,[18],62.2%
same,IC50,SK-OV-3,210 nM
same,Activity,[19],9.7%
same,IC50,Tubulin [20],910 nM
same,IC50,[21],170 nM
same,Activity,[22],27.1%
same,Activity,[23],92.1%
same,Activity,[24],61.9%
same,Activity,[25],16.7%
same,Activity,[26],11.3%
same,Activity,[27],88.7%
same,Activity,[28],1.6%
same,IC50,L1210 [29],200 nM
same,Activity,[30],11.4%
same,Activity,[31],28.6%
same,Activity,[32],26.6%
same,Activity,[33],27.4%
same,IC50,K562,60 nM
same,Activity,[34],51.2%
same,IC50,SF-268,260 nM
same,EC50,[35],125 nM
same,Activity,[36],59.8%
same,IC50,L1210 [37],190 nM
same,Activity,[38],7%
same,Activity,[39],26.7%
COc1cc2c(c(OC)c1OC)-c1ccc(OC)c(=O)cc1[C@@H](NC(C)=O)CC2 [COLCHICINE],IC50,RKO [1],> 14000 nM
same,Activity,[2],0.3%
same,IC50,[3],30 nM
same,Activity,[6],10.1%
same,Activity,[7],32.2%
same,Activity,[9],87.6%
same,Activity,[10],25.1%
same,Activity,[11],32.1%
same,Activity,[16],63.3%
same,Activity,[17],5.1%
same,Activity,[18],64.3%
same,Activity,[23],94.5%
same,Activity,[24],64.7%
same,Activity,[25],94.7%
same,Activity,[30],10%
same,Activity,[31],11.9%
same,Activity,[32],26.6%
same,Activity,[33],35.7%
same,Activity,[34],0.3%
same,EC50,[35],14 nM
same,Activity,[36],0.5%
same,Activity,[38],5.2%
same,Activity,[39],25.4%
Cc1ccc(S(=O)(=O)Oc2c3ccccc3cc3sccc23)cc1,IC50,Tubulin [20],1050 nM
same,IC50,K562,440 nM
O=[N+]([O-])c1ccc(S(=O)(=O)Oc2c3ccccc3cc3sccc23)cc1,IC50,Tubulin [20],> 14000 nM
same,IC50,K562,2300 nM
O=S(=O)(Oc1c2ccccc2cc2sccc12)c1ccc(NO)cc1,IC50,K562,400 nM
COc1cc(N)ccc1S(=O)(=O)Oc1c2ccccc2cc2sccc12,IC50,K562,280 nM
